The nature of series [1]: folding enthalpy; higher = less favourable; fluorescence melt of hairpins on a sequencing array, two-state fit. The conditions noted are these: sodium 0.088 M. The gist of the method:
(§1)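 On a sequenced MiSeq flow cell, library hairpins with annealed Cy3 and quencher oligos were imaged for Cy3 fluorescence in 2.5 °C steps up to 60 °C, in 50 mM Na-HEPES pH 8.0, 25 mM NaCl. Normalisation used pre-quench Cy3 and control constructs. Bootstrapped two-state fits gave melting temperature and folding enthalpy, combined by inverse variance across four replicates and with fitted temperatures raised by 9.35 °C to match UV melts.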

Series [2] in a line: melting temperature; fluorescence melt of hairpins on a sequencing array, two-state fit, raised by 9.35 °C to match UV melts. Particulars: sodium 0.088 M. The gist of the method: as §1

Results on 73 sequences are retold here after the array DNA melting data of Ke et al. (doi:10.1101/2024.01.08.574731).

For the sequence GGTAGGGGAAACCCTGTC (..((((....))))..), the folding enthalpy in series [1] is -13.1 kcal/mol. The Tm in series [2] was 32.2 °C.
For GGTAGTACGAAAGTAACC (((..(((....)))))), in that order: -10.7 kcal/mol and 27.4 °C.
Take GGTAGTCGAAAGACACC (((.(((....)))))): the folding enthalpy in series [1] was -20.1 kcal/mol. For the same sequence, the Tm in series [2] came out at 50.4 °C.
Regarding GGTAGTGCGAAAGCAACC (((..(((....)))))), in series [1], the folding enthalpy is -10.8 kcal/mol. Further, the Tm in series [2] worked out at 32 °C.
Take GGTAGTGGAAACACTACC (((((((....))))))): the folding enthalpy in series [1] was -46.8 kcal/mol. The Tm in series [2] was 62.9 °C.
GGTAGTGGAAACATTGCC ((.(.((....)).).)): the folding enthalpy in series [1] was -17.1 kcal/mol. Also, the Tm in series [2] amounted to 28.5 °C.
The matching figures for GGTAGTGGAAACGCTATC (.(((.(....).))).): -15.7 kcal/mol and 30.8 °C.
For the sequence GGTATACCGAAAGGTACC (((..(((....)))))), the folding enthalpy in series [1] is -12.8 kcal/mol. In series [2], the Tm was determined as 36.4 °C.
Take GGTATACGAAAGTAACC (((.(((....)))))): the folding enthalpy in series [1] was -19.3 kcal/mol. Also, the Tm in series [2] worked out at 34.9 °C.
GGTATAGGAAACTATACC (((((((....))))))): the folding enthalpy in series [1] is -42.4 kcal/mol. In addition, the Tm in series [2] worked out at 52.1 °C.
For the sequence GGTATATCGAAAGATACC (((..(((....)))))), the folding enthalpy in series [1] is -16.3 kcal/mol. The Tm in series [2] was found to be 33.6 °C.
On to GGTATCCGAAAGGAACC (((.(((....)))))), for which, in series [1], the folding enthalpy was -18.8 kcal/mol. Also, in series [2], the Tm was 44.4 °C.
The matching figures for GGTATCCGAAAGGAGACC (((.(((....))).))): -43 kcal/mol and 58.5 °C.
Take GGTATCGAAAGATAGACC ((((((....)))..))): the folding enthalpy in series [1] was -17 kcal/mol. Also, the Tm in series [2] amounted to 30.6 °C.
With GGTATCGAAAGATCAACC ((((((....)))..))), the folding enthalpy in series [1] was -12.9 kcal/mol. In series [2], the Tm was determined as 27 °C.
As to GGTATCGAAAGATGACC ((((((....))).))), the folding enthalpy in series [1] is -22.1 kcal/mol. For the same sequence, the Tm in series [2] is 36.6 °C.
Turning to GGTATCGAAAGATTACC ((((((....))).))), the folding enthalpy in series [1] is -24.9 kcal/mol. The Tm in series [2] turned out to be 37.7 °C.
On to GGTATCGGAAACGATATC (.(((((....))))).), for which the folding enthalpy in series [1] was -24.1 kcal/mol. Moreover, the Tm in series [2] was found to be 45.7 °C.
Consider GGTATCGGAAACGATGTC (..((((....))))..), for which the folding enthalpy in series [1] was -18.5 kcal/mol. Moreover, the Tm in series [2] was 31.9 °C.
The matching figures for GGTATGGGAAACTGTACC ((((..(....)..)))): -21.9 kcal/mol and 36.1 °C.
GGTCACGAAAGTGCTACC ((((((....)))..))): the folding enthalpy in series [1] is -15.6 kcal/mol. Besides, the Tm in series [2] came out at 36.3 °C.
For GGTCACGAAAGTGGAACC ((((((....)))..))), in that order: -18.3 kcal/mol and 40.5 °C.
In the case of GGTCACGAAAGTGGACC ((((((....))).))), the folding enthalpy in series [1] was -29 kcal/mol. Also, in series [2], the Tm was found to be 55.3 °C.
For GGTCACGAAAGTGTAACC ((((((....)))..))), the folding enthalpy in series [1] was -18.3 kcal/mol. Besides, the Tm in series [2] is 39.6 °C.
With GGTCACGAAAGTGTACC ((((((....))).))), the folding enthalpy in series [1] is -25.6 kcal/mol. Further, the Tm in series [2] was 51.5 °C.
As to GGTCACGCGAAAGCGACC (((..(((....)))))), the folding enthalpy in series [1] is -14.2 kcal/mol. Also, the Tm in series [2] was 47.4 °C.
In the case of GGTCACGGAAACACGACC ((((..(....)..)))), in series [1], the folding enthalpy is -18.5 kcal/mol. Besides, the Tm in series [2] stood at 34.5 °C.
Regarding GGTCAGCCGAAAGGCACC (((..(((....)))))), the folding enthalpy in series [1] was -11.4 kcal/mol. For the same sequence, the Tm in series [2] came out at 38.3 °C.
As to GGTCAGGAAACTGACC ((((((....)))))), the folding enthalpy in series [1] is -44.5 kcal/mol. Also, the Tm in series [2] amounted to 59.9 °C.
As for GGTCAGGGAAACCCAACC (((..((....))..))), in series [1], the folding enthalpy was -9.32 kcal/mol. Also, the Tm in series [2] was 29 °C.
Consider GGTCAGGGAAACCCGACC ((((.((....)).)))), for which, in series [1], the folding enthalpy is -32.6 kcal/mol. Further, the Tm in series [2] amounted to 50.2 °C.
Turning to GGTCAGTCGAAAGACACC (((..(((....)))))), in series [1], the folding enthalpy was -13.3 kcal/mol. Also, the Tm in series [2] is 32.9 °C.
Regarding GGTCATCGAAAGATAACC (((.(((....))).))), the folding enthalpy in series [1] was -26.8 kcal/mol. Besides, in series [2], the Tm came out at 39.4 °C.
Regarding GGTCATCGAAAGATTACC (((.(((....))).))), in series [1], the folding enthalpy is -34.3 kcal/mol. Moreover, the Tm in series [2] was found to be 42.6 °C.
Turning to GGTCATGGAAACATGACC (((((((....))))))), the folding enthalpy in series [1] is -51.8 kcal/mol. In addition, the Tm in series [2] amounted to 65.5 °C.
Regarding GGTCATGGAAACATGGCC ((.((((....)))).)), in series [1], the folding enthalpy was -60.3 kcal/mol. Besides, the Tm in series [2] is 54.5 °C.
For GGTCATGGAAACGTGATC (.(((.(....).))).), in that order: -20 kcal/mol and 35.5 °C.
Take GGTCCAGGAAACCGGACC (((((.(....).))))): the folding enthalpy in series [1] is -38.8 kcal/mol. Besides, the Tm in series [2] was determined as 53.3 °C.
Regarding GGTCCAGGAAACTGGGCC ((.((((....)))).)), the folding enthalpy in series [1] is -43.4 kcal/mol. Also, in series [2], the Tm came to 60.2 °C.
Consider GGTCCCCCGAAAGGGACC (((..(((....)))))), for which, in series [1], the folding enthalpy is -29.9 kcal/mol. In addition, the Tm in series [2] came to 63.9 °C.
The matching figures for GGTCCCGAAAGGGAACC ((((((....))).))): -18.5 kcal/mol and 60.5 °C.
Take GGTCCCGAAAGGGCTACC ((((((....)))..))): the folding enthalpy in series [1] was -10.9 kcal/mol. The Tm in series [2] came out at 39.8 °C.
For GGTCCGACGAAAGTCACC (((..(((....)))))), in that order: -14.1 kcal/mol and 28.4 °C.
Regarding GGTCCGCGAAAGCGACC (((.(((....)))))), the folding enthalpy in series [1] is -16.8 kcal/mol. The Tm in series [2] came out at 62.4 °C.
In the case of GGTCCGGGAAACCAGACC ((((.((....)).)))), in series [1], the folding enthalpy is -28.6 kcal/mol. Moreover, the Tm in series [2] was 46.4 °C.
Consider GGTCCGGGAAACTGGACC (((((.(....).))))), for which, in series [1], the folding enthalpy is -45.3 kcal/mol. In addition, in series [2], the Tm worked out at 58.8 °C.
Turning to GGTCCTCCGAAAGGAACC (((..(((....)))))), in series [1], the folding enthalpy is -13 kcal/mol. Moreover, the Tm in series [2] came to 32.9 °C.
Turning to GGTCGACCGAAAGGTACC (((..(((....)))))), the folding enthalpy in series [1] is -14 kcal/mol. In series [2], the Tm worked out at 31.8 °C.
As to GGTCGAGGAAACTCGATC (.(((((....))))).), in series [1], the folding enthalpy was -30.7 kcal/mol. Further, the Tm in series [2] worked out at 52.2 °C.
With GGTCGAGGAAACTTGGCC ((.(.((....)).).)), the folding enthalpy in series [1] is -25.3 kcal/mol. For the same sequence, the Tm in series [2] came to 42.4 °C.
The matching figures for GGTCGCCCGAAAGGGACC (((..(((....)))))): -15.8 kcal/mol and 45.1 °C.
As to GGTCGCGAAAGCGACACC ((((((....)))..))), the folding enthalpy in series [1] was -5.57 kcal/mol. Further, the Tm in series [2] is 60.7 °C.
For GGTCGCGAAAGCGGACC ((((((....))).))), in that order: -22.9 kcal/mol and 67.1 °C.
The matching figures for GGTCGCGAAAGCGGCACC ((((((....)))..))): -9.3 kcal/mol and 52.8 °C.
As to GGTCGCGAAAGCGGGACC ((((((....)))..))), the folding enthalpy in series [1] is -18.9 kcal/mol. In series [2], the Tm stood at 52.1 °C.
Consider GGTCGCGGAAACACGACC (((((.(....).))))), for which, in series [1], the folding enthalpy was -41 kcal/mol. Moreover, in series [2], the Tm turned out to be 56.9 °C.
Turning to GGTCGGGGAAACTCGGCC ((.((.(....).)).)), the folding enthalpy in series [1] is -34 kcal/mol. In addition, the Tm in series [2] was found to be 49.1 °C.
With GGTCGTGCGAAAGCAACC (((..(((....)))))), the folding enthalpy in series [1] was -8.03 kcal/mol. Besides, the Tm in series [2] worked out at 27.6 °C.
Regarding GGTCGTGGAAACACAACC (((.(((....))).))), the folding enthalpy in series [1] was -27.6 kcal/mol. Besides, the Tm in series [2] is 42.5 °C.
For GGTCGTGGAAACACGGCC ((.((((....)))).)), in series [1], the folding enthalpy was -56.7 kcal/mol. In addition, in series [2], the Tm was 61.8 °C.
For GGTCGTGGAAACATGACC ((((.((....)).)))), in that order: -34 kcal/mol and 56.5 °C.
Turning to GGTCGTGGAAACGCGACC (((((.(....).))))), the folding enthalpy in series [1] was -50.9 kcal/mol. Besides, the Tm in series [2] was found to be 60 °C.
GGTCTACGAAAGTAAACC (((.(((....))).))): the folding enthalpy in series [1] is -26.2 kcal/mol. In addition, the Tm in series [2] amounted to 39.3 °C.
Consider GGTCTAGCGAAAGCTACC (((..(((....)))))), for which the folding enthalpy in series [1] is -10.1 kcal/mol. Further, in series [2], the Tm is 31.2 °C.
Turning to GGTCTCCCGAAAGGGACC (((..(((....)))))), in series [1], the folding enthalpy is -12.4 kcal/mol. Besides, in series [2], the Tm was 41.2 °C.
The matching figures for GGTCTCGAAAGAGACACC ((((((....)))..))): -9.21 kcal/mol and 48.4 °C.
Turning to GGTCTCGAAAGAGGCACC ((((((....)))..))), the folding enthalpy in series [1] is -14.5 kcal/mol. The Tm in series [2] worked out at 39.1 °C.
For GGTCTCGGAAACGAAACC (((.(((....))).))), in that order: -27.5 kcal/mol and 39.2 °C.
For GGTCTCGGAAACGGGACC ((((.((....)).)))), in that order: -44 kcal/mol and 57.5 °C.
As to GGTCTCGGAAACGGGATC (.((.((....)).)).), the folding enthalpy in series [1] is -28.8 kcal/mol. The Tm in series [2] amounted to 39 °C.
Turning to GGTCTGAAAAGACC (((((....))))), the folding enthalpy in series [1] is -31.1 kcal/mol. Also, the Tm in series [2] worked out at 61.7 °C.
For the sequence GGTCTGGAAACAGACC ((((((....)))))), in series [1], the folding enthalpy was -38 kcal/mol. Moreover, the Tm in series [2] came to 63.9 °C.
Turning to GGTCTGGGAAACCAAACC (((.(((....))).))), the folding enthalpy in series [1] was -29.9 kcal/mol. Also, the Tm in series [2] came to 35.1 °C.
